According to ChEMBL document CHEMBL4811322, “Impact of α-modifications on the activity of triazole bisphosphonates as geranylgeranyl diphosphate synthase inhibitors” (Bioorg Med Chem, 2021):
Activity calls are given as the source filed them. The rule behind the calls is not given here.

Assays:
[1] = biological target: T1, Geranylgeranyl pyrophosphate synthase (Homo sapiens, UniProt O95749); test: Inhibition of recombinant GGDPS (unknown origin) using FPP and [14C] IPP as substrate preincubated for 10 mins followed by substrate addition measured after 30 mins by liquid scintillation counting method
T1 sequence (O95749 whole entry): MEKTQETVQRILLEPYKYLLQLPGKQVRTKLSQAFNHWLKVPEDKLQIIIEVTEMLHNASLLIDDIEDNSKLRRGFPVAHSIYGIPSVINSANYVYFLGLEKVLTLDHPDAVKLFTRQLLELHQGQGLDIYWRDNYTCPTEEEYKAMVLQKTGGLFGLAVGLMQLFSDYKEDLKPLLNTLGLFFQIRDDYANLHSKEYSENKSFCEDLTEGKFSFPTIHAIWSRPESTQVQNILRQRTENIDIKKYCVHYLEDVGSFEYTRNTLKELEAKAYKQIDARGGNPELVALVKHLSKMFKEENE
Procedure, shortened: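 In the enzyme assay, each compound was tested in duplicate at multiple concentrations, with three independent experiments. IC50 values were derived from concentration-response curve analysis.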

[2] = biological target: T2, Geranylgeranyl pyrophosphate synthase (Homo sapiens) (UniProt O95749); test: Inhibition of GGDPS in human RPMI-8226 cells assessed as lowest effective concentration required to show unmodified Rap1a band after 48 hrs by immunoblot analysis; format: cell-based
T2 sequence (whole entry): T1 sequence (O95749 whole entry)
Procedure, shortened: (§1)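 LEC is the lowest concentration giving both a visible unmodified Rap1a band and a statistically significant rise in lambda light chain (ELISA, two-tailed t-test, p<0.05). RPMI-8226 cells were treated for 48 h. The Rap1a antibody detects only unmodified Rap1a, with β-tubulin as loading control. Lysates were made in RIPA buffer and normalised by BCA.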

[3] = test system: RPMI-8226; test: Cytotoxicity against human RPMI-8226 cells assessed as decrease in cell viability at 10 to 100 uM measured after 48 hrs by MTT assay; format: functional, cell-based; settings: dose 10-100 µM
Procedure, shortened: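 RPMI-8226 myeloma cells seeded at 2.5 × 10^4 cells per 100 μL well and exposed to compound for 48 h, then MTT read-out. Absorbance of solvent-only control cells set as 100% MTT activity. Data expressed as percentage of control, mean ± SD, n=4.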

[4] = biological target: T2, Geranylgeranyl pyrophosphate synthase (Homo sapiens); test: Inhibition of GGDPS in human RPMI-8226 cells assessed as disruption of farnesylation at 0.1 to 1 uM measured after 48 hrs by immunoblot analysis; format: cell-based; settings: dose 0.1-1 µM
Procedure, shortened: (§2)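 H-Ras farnesylation was checked by immunoblot after RPMI-8226 cells (ATCC) were exposed to compound for 48 h, with lovastatin 10 μM as positive control. Whole-cell RIPA lysates with protease/phosphatase inhibitors were protein-normalised by BCA, run on SDS-PAGE and transferred to PVDF. Blots were probed for H-Ras with β-tubulin as loading control and detected with HRP secondary/ECL. Gels are representative of three independent studies.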

[5] = biological target: T2, Geranylgeranyl pyrophosphate synthase (Homo sapiens); test: Inhibition of GGDPS in human RPMI-8226 cells assessed as lowest effective concentration required to show unmodified Rap1a band up to 100 uM after 48 hrs by immunoblot analysis; format: cell-based; settings: dose microM <=100, time 48.0 hrs; procedure, shortened: as §1
[6] = biological target: T2, Geranylgeranyl pyrophosphate synthase (Homo sapiens); test: Inhibition of GGDPS in human RPMI-8226 cells assessed as increase in intracellular lambda chain level after 48 hrs by ELISA; format: cell-based
Procedure, shortened: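 Intracellular lambda light chain was quantified by ELISA in the same 48 h RPMI-8226 lysates prepared for immunoblotting, with lovastatin 10 μM as positive control. Values are percentage of untreated control, mean ± SD, n=3. Two-tailed t-test against untreated cells, significance at p<0.05.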

[7] = biological target: T2, Geranylgeranyl pyrophosphate synthase (Homo sapiens); test: Inhibition of GGDPS in human RPMI-8226 cells assessed as disruption of farnesylation at 0.05 to 0.5 uM measured after 48 hrs by immunoblot analysis; format: cell-based; settings: dose 0.05-0.5 µM; procedure, shortened: as §2

CC(C)=CCC/C(C)=C/Cn1cc(CC(CN)(P(=O)(O)O)P(=O)(O)O)nn1
IC50 [1]: 2000 nM
LED [2]: 0.5 µM
Activity [3]: Active

CC(C)=CCC/C(C)=C/Cn1cc(C=C(P(=O)(O)O)P(=O)(O)O)nn1
IC50 [1]: 2700 nM
LED [2]: 0.25 µM
inhibition [4]: inactive
Activity [3]: Active

CC(C)=CCC/C(C)=C/Cn1cc(CC(C)(P(=O)(O)O)P(=O)(O)O)nn1
IC50 [1]: 1300 nM
LED [2]: 0.1 µM

C=C(Cc1cn(C/C=C(\C)CCC=C(C)C)nn1)P(=O)(O)O
IC50 [1]: > 100000 nM
inhibition [5]: inactive
Activity [3]: inactive

CCC(Cc1cn(C/C=C(\C)CCC=C(C)C)nn1)(P(=O)(O)O)P(=O)(O)O
IC50 [1]: 5900 nM
LED [2]: 2.5 µM

CC(C)=CCC/C(C)=C/Cn1cc(CC(F)(P(=O)(O)O)P(=O)(O)O)nn1
IC50 [1]: 3000 nM
LED [2]: 0.25 µM
inhibition [6]: Active
inhibition [4]: inactive
Activity [3]: Active

CC(C)=CCC/C(C)=C/Cn1cc(CCP(=O)(O)O)nn1
IC50 [1]: > 100000 nM
inhibition [5]: inactive
Activity [3]: inactive

CC(C)=CCC/C(C)=C/Cn1cc(C2CC2(P(=O)(O)O)P(=O)(O)O)nn1 (stereo not given)
IC50 [1]: 1600 nM
LED [2]: 0.5 µM
inhibition [4]: inactive
Activity [3]: Active

CC(C)=CCC/C(C)=C/Cn1cc(CC(P(=O)(O)O)P(=O)(O)O)nn1
LED [2]: 0.5 µM

CC(C)=CCC/C(C)=C/Cn1cc(CC(O)(P(=O)(O)O)P(=O)(O)O)nn1
LED [2]: 0.1 µM
inhibition [7]: inactive
Activity [3]: Active
